Activity calls are given as the source filed them. The rule behind the calls is not given here.
Columns and labels:
PT-45 = assay: Cytotoxicity against human PT45 cells by MTT assay; format: functional, cell-based
How it was run: (§1)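 MTT colorimetric proliferation assay on human and murine tumour cell lines. Compounds tested over 50 to 0.1 µM; IC50 calculated from the concentration response.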

OVCAR-3 [1] = assay: Cytotoxicity against human Ovcar3 cells by MTT assay; format: functional, cell-based; how it was run: as §1
NCI-H295R = assay: Cytotoxicity against human H295R cells by MTT assay; format: functional, cell-based; how it was run: as §1
BNL [2] = assay: Cytotoxicity against mouse BNL cells by MTT assay; format: functional, cell-based; how it was run: as §1
ARO = assay: Cytotoxicity against human Aro cells by MTT assay; format: functional, cell-based; how it was run: as §1
HepG2 [3] = assay: Cell cycle arrest at G2/M phase in HepG2 cells at 5-10 uM; format: functional, Homo sapiens
OVCAR-3 [4] = assay: Cell cycle arrest at G2/M phase in Ovcar3 cells at 5-10 uM; format: functional, Homo sapiens
A549 = assay: Cytotoxicity against human A549 cells by MTT assay; format: functional, cell-based
MCF7 = assay: Cytotoxicity against human MCF7 cells by MTT assay; format: functional, cell-based; how it was run: as §1
HepG2 [5] = assay: Cytotoxicity against human HepG2 cells by MTT assay; format: functional, cell-based; how it was run: as §1
HeLa = assay: Cytotoxicity against human HeLa cells by MTT assay; format: functional, cell-based; how it was run: as §1
4T1 = assay: Cytotoxicity against mouse 4T1 cells by MTT assay; format: functional, cell-based; how it was run: as §1
HT-29 = assay: Cytotoxicity against human HT29 cells by MTT assay; format: functional, cell-based; how it was run: as §1
Aromatase [6] = target: T1, Aromatase (Homo sapiens, UniProt P11511); assay: Inhibition of aromatase activity in H295R cells at 15 uM; format: cell-based
T1 sequence (P11511 whole entry): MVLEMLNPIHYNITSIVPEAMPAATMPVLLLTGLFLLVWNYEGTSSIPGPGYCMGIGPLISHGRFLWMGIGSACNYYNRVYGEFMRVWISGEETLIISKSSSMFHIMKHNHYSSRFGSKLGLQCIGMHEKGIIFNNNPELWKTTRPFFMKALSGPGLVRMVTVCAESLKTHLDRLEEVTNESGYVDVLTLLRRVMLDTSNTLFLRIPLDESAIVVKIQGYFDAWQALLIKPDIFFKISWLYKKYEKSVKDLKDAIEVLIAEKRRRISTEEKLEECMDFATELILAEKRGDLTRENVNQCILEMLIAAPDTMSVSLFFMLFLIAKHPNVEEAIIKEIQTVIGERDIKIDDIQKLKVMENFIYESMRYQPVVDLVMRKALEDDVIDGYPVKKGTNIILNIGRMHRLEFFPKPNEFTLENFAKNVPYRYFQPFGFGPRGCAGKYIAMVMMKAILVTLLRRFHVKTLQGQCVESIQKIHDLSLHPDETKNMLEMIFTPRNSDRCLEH
How it was run: (§2)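 H295R cells cultured 24 h in DMEM-F12 with or without forskolin (25 µM). Compound (5, 10 or 15 µM) added 1 h before [1β-³H]androstenedione substrate (0.5 µM), then 2 h further exposure. Modified tritiated water release read-out as pmol ³H₂O/h/mg protein. Letrozole reference. Mean ± SEM of three experiments in triplicate.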

Tubulin (Homo sapiens) [7] = target: T2, Tubulin (Homo sapiens) (UniProt P68371+Q9H4B7+P0DPH7+P68366+Q13509+Q71U36+P04350+Q3ZCM7+P07437+P68363+Q9BQE3+Q6PEY2+Q13885+Q9BVA1+Q9BUF5); assay: Inhibition of tubulin polymerization at 2.5 uM; format: protein-complex assay
How it was run: (§3)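 Fluorimetric microtubule polymerization kit using purified tubulin. Compound at 5, 2.5, 1.25 and 0.625 µM; fluorescence (ex 355/em 450 nm) read every minute for 60 min. Taxol and vincristine (3 µM) as references.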

Aromatase [8] = target: T1, Aromatase; assay: Inhibition of aromatase activity in H295R cells at 5 uM; format: cell-based; how it was run: as §2
BNL [9] = assay: Cytotoxicity against BNL 1ME A.7R.1 cells subcutaneously implanted in BALB/c mouse at 40 mg/kg, ip; format: functional; conditions: route intraperitoneal
How it was run: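 Male Balb/c mice implanted subcutaneously in the dorsal region with 10⁷ syngenic hepatocarcinoma cells. From day 2, daily intraperitoneal dosing at 40 mg/kg, with saline and vehicle control groups (n = 8-12 per group). Tumour measured daily by calipers over 10 days; volume = A × B²/2. Means ± SE.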

Tubulin (Homo sapiens) [10] = target: T2, Tubulin (Homo sapiens); assay: Microtubule disassembly in Ovcar3 cells at 5 uM; format: functional, cell-based; conditions: OVCAR-3
How it was run: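 Ovcar-3 cells exposed 18 h to 5 µM (drug-free and vincristine 5 µM controls), fixed, stained with anti-β-tubulin antibody, and microtubule distribution examined by fluorescence microscopy.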

Tubulin (Homo sapiens) [11] = target: T2, Tubulin (Homo sapiens); assay: Inhibition of tubulin polymerization at 5 uM; format: protein-complex assay; how it was run: as §3
Aromatase [12] = target: T1, Aromatase; assay: Inhibition of aromatase activity in H295R cells at 10 uM; format: cell-based; how it was run: as §2

| Activity (Aromatase [6]) | Activity (Tubulin (Homo sapiens) [7]) | Activity (Aromatase [8]) | Activity (Tubulin (Homo sapiens) [10]) | Activity (Tubulin (Homo sapiens) [11]) | Activity (Aromatase [12]) | Structure (SMILES) | IC50 (PT-45) | IC50 (OVCAR-3 [1]) | IC50 (NCI-H295R) | IC50 (BNL [2]) | IC50 (ARO) | Activity (HepG2 [3]) | Activity (OVCAR-3 [4]) | IC50 (A549) | IC50 (MCF7) | IC50 (HepG2 [5]) | IC50 (HeLa) | IC50 (4T1) | IC50 (HT-29) | Activity (BNL [9]) |
| --- | --- | --- | --- | --- | --- | --- | --- | --- | --- | --- | --- | --- | --- | --- | --- | --- | --- | --- | --- | --- |
|  |  |  |  |  |  | N#Cc1ccc(-c2cc(O)c3c(ccc4[nH]ccc43)n2)cc1 | 20 µM | 50 µM | 30 µM | 15 µM | 40 µM | 21.5% | 14.9% | 15 µM | 50 µM | 10 µM | 15 µM | 25 µM | > 50 µM |  |
|  |  |  |  |  |  | Oc1ccnc2ccc3[nH]ccc3c12 | > 50 µM | > 50 µM | > 50 µM | > 50 µM | > 50 µM |  |  | > 50 µM | > 50 µM | > 50 µM | > 50 µM | > 50 µM | > 50 µM |  |
|  |  |  |  |  |  | Cc1cc(O)c2c(ccc3[nH]ccc32)n1 | > 50 µM | > 50 µM | > 50 µM | > 50 µM | > 50 µM |  |  | > 50 µM | > 50 µM | > 50 µM | > 50 µM | > 50 µM | > 50 µM |  |
|  |  |  |  |  |  | Cc1cccc(-c2cc(O)c3c(ccc4[nH]ccc43)n2)c1 | 7 µM | 20 µM | 8 µM | 6 µM | 7 µM | 16% | 19.5% | 6 µM | 7 µM | 10 µM | 6 µM | 25 µM | 8 µM |  |
|  |  |  |  |  |  | CCN(CC)CCn1ccc2c3c(O)cc(-c4ccccc4)nc3ccc21 | 5 µM | 18 µM | 6 µM | 5 µM | 20 µM | 15.1% | 16.6% | 12 µM | 8 µM | 7 µM | 5 µM | 9 µM | 6 µM |  |
|  |  |  |  |  |  | CC(=O)O[C@H]1C(=O)[C@@]2(C)[C@H]([C@H](OC(=O)c3ccccc3)[C@]3(O)C[C@H](OC(=O)[C@H](O)[C@@H](NC(=O)c4ccccc4)c4ccccc4)C(C)=C1C3(C)C)[C@]1(OC(C)=O)CO[C@@H]1C[C@@H]2O [PACLITAXEL] |  |  | 0.08 µM | 0.2 µM |  |  |  |  |  |  |  | 0.2 µM |  |  |
|  |  |  |  |  |  | O=[N+]([O-])c1cccc(-c2cc(O)c3c(ccc4[nH]ccc43)n2)c1 | 45 µM | > 50 µM | 40 µM | > 50 µM | 39 µM | 15.8% | 10% | 32 µM | > 50 µM | 30 µM | 25 µM | > 50 µM | > 50 µM |  |
| Not Active | Dose-dependent effect | Not Active | Active | Dose-dependent effect | Not Active | O=c1cc(-c2ccccc2)[nH]c2ccc3[nH]ccc3c12 | 0.5 µM | 6 µM | 0.4 µM | 3 µM | 0.7 µM | 47.7% | 62% | 1 µM | 0.8 µM | 8 µM | 0.7 µM | 2 µM | 2 µM | 83.2% |
|  |  |  |  |  |  | COC(=O)c1cc2c([nH]1)c(OC)cc1nc(-c3ccccc3)cc(O)c12 | > 50 µM | > 50 µM | > 50 µM | > 50 µM | > 50 µM | 15.4% | 14.4% | > 50 µM | > 50 µM | > 50 µM | > 50 µM | > 50 µM | > 50 µM |  |
|  |  |  |  |  |  | Oc1cc(-c2cccs2)nc2ccc3[nH]ccc3c12 | 8 µM | 25 µM | 5 µM | 8 µM | 7 µM | 15.6% | 17.5% | 15 µM | 7 µM | 10 µM | 6 µM | 20 µM | 30 µM |  |
| Not Active |  | Not Active |  |  | Not Active | COc1cccc(-c2cc(O)c3c(ccc4[nH]ccc43)n2)c1 | 0.7 µM | 7 µM | 0.7 µM | 4 µM | 1 µM | 49.3% | 65.3% | 2 µM | 2 µM | 6 µM | 0.7 µM | 4 µM | 6 µM |  |
|  |  |  |  |  |  | N#Cc1cccc(-c2cc(O)c3c(ccc4[nH]ccc43)n2)c1 | 40 µM | > 50 µM | > 50 µM | 40 µM | 3 µM | 17.3% | 15% | > 50 µM | > 50 µM | 40 µM | 8 µM | > 50 µM | > 50 µM |  |
|  |  |  | Active |  |  | CC[C@]1(O)C[C@H]2CN(CCc3c([nH]c4ccccc34)[C@@](C(=O)OC)(c3cc4c(cc3OC)N(C=O)[C@H]3[C@@](O)(C(=O)OC)[C@H](OC(C)=O)[C@]5(CC)C=CCN6CC[C@]43[C@@H]65)C2)C1 [VINCRISTINE] |  |  | 0.09 µM | 0.08 µM | 0.0001 µM |  |  |  |  |  |  | 0.02 µM |  |  |
| Not Active |  | Not Active |  |  | Not Active | Oc1cc(-c2cccc(Br)c2)nc2ccc3[nH]ccc3c12 | 6 µM | 10 µM | 5 µM | 4 µM | 5 µM | 40.3% | 42.9% | 6 µM | 5 µM | 6 µM | 5 µM | 20 µM | 9 µM |  |
|  |  |  |  |  |  | Nc1cccc(-c2cc(O)c3c(ccc4[nH]ccc43)n2)c1 | 8 µM | 50 µM | 50 µM | > 50 µM | 30 µM | 17.1% | 14% | 30 µM | 15 µM | 30 µM | 7 µM | 50 µM | > 50 µM |  |

From ChEMBL document CHEMBL1138193, “Synthesis and biological activity of 7-phenyl-6,9-dihydro-3H-pyrrolo[3,2-f]quinolin-9-ones: a new class of antimitotic agents devoid of aromatase activity” (J Med Chem, 2006)
